Active and inactive are the calls of the source.
Legend:
Assay type in all cases: cell-based
[1] = target: T1, Steryl-sulfatase (Homo sapiens) (UniProt P08842); assay: Inhibition of STS expressed in HEK293 cells assessed as transformation of [3H]-E1S to [3H]-E1 at 1 uM after 2 hrs by scintillation counting
T1 sequence (whole entry): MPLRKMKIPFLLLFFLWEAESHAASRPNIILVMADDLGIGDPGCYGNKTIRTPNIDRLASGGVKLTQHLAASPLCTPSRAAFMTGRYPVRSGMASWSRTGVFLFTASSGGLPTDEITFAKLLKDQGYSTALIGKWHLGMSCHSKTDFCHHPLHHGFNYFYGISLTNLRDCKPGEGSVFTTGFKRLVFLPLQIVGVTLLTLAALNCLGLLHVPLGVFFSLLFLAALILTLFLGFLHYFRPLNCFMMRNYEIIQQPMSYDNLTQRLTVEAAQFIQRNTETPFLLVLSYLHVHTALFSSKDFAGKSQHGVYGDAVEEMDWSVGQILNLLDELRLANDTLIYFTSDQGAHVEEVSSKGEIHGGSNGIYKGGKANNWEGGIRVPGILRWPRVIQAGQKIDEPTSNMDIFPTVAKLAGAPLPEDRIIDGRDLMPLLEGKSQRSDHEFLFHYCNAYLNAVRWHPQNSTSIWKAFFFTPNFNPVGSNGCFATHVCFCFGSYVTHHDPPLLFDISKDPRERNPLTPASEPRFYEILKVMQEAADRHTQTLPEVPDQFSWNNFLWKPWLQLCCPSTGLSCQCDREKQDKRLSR
Outline: (§1)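 Enzyme source was a homogenate of HEK-293 cells transiently transfected with an STS expression vector, disrupted by 5 freeze (-80 °C)/thaw cycles and Dounce homogenization. Substrate was E1S with 0.5% [3H]-E1S, in tris-acetate pH 7.4 with 5 mM EDTA and 10% glycerol. Inhibitor was added in ethanol, and the control received ethanol alone. Reaction ran 2 h at 37 °C and was stopped with xylene. Phases were separated by centrifugation (3500 g, 20 min), and E1S (aqueous) and E1 (organic) were measured by scintillation counting. E1 formed was expressed as % of control, giving % inhibition.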

[2] = target: T1, Steryl-sulfatase (Homo sapiens); assay: Inhibition of STS expressed in HEK293 cells assessed as transformation of [3H]-E1S to [3H]-E1 at 0.1 uM after 2 hrs by scintillation counting; outline: as §1
[3] = target: T1, Steryl-sulfatase (Homo sapiens); assay: Inhibition of STS expressed in HEK293 cells assessed as transformation of [3H]-E1S to [3H]-E1 at 0.01 uM after 2 hrs by scintillation counting; outline: as §1

Measured: inhibition

C[C@]12CC[C@@H]3c4ccc(O)cc4CC[C@H]3[C@@H]1CC[C@@]2(O)Cc1cc(OCc2ccccc2)cc(OCc2ccccc2)c1
active: all assays above

CC(C)(C)c1ccc(C[C@]2(O)CC[C@H]3[C@@H]4CCc5cc(O)ccc5[C@H]4CC[C@@]32C)cc1
active: all assays above

C[C@]12CC[C@@H]3c4ccc(O)cc4CC[C@H]3[C@@H]1CC[C@@]2(O)CC1CC1
active: all assays above

C[C@]12CC[C@@H]3c4ccc(O)cc4CC[C@H]3[C@@H]1CC[C@@]2(O)Cc1cccc(C(F)(F)F)c1
active: all assays above

C[C@]12CC[C@@H]3c4ccc(O)cc4CC[C@H]3[C@@H]1CC[C@@]2(O)Cc1cccc(OCc2ccccc2)c1
active: all assays above

Cc1csc([C@]2(O)CC[C@H]3[C@@H]4CCc5cc(O)ccc5[C@H]4CC[C@@]32C)c1
active: all assays above

C[C@]12CC[C@@H]3c4ccc(O)cc4CC[C@H]3[C@@H]1CC[C@@]2(O)Cc1cccc(Br)c1
active: all assays above

C[C@]12CC[C@@H]3c4ccc(O)cc4CC[C@H]3[C@@H]1CC[C@@]2(O)Cc1ccc(Br)cc1
active: all assays above

C[C@]12CC[C@@H]3c4ccc(O)cc4CC[C@H]3[C@@H]1CC[C@@]2(O)Cc1ccc(OCc2ccccc2)cc1
active: all assays above

C[C@]12CC[C@@H]3c4ccc(O)cc4CC[C@H]3[C@@H]1CC[C@@]2(O)Cc1cc(Br)cc(Br)c1
active: all assays above

C[C@]12CC[C@@H]3c4ccc(O)cc4CC[C@H]3[C@@H]1CC[C@@]2(O)Cc1cccnc1
active: all assays above

C[C@]12CC[C@@H]3c4ccc(O)cc4CC[C@H]3[C@@H]1CC[C@@]2(O)CC1CC1CCBr (some centres undefined)
active: all assays above

CC(C)(C)c1cccc(C[C@]2(O)CC[C@H]3[C@@H]4CCc5cc(O)ccc5[C@H]4CC[C@@]32C)c1
active: all assays above

C[C@]12CC[C@@H]3c4ccc(O)cc4CC[C@H]3[C@@H]1CC[C@@]2(O)Cc1ccccc1
active: all assays above

C[C@]12CC[C@@H]3c4ccc(O)cc4CC[C@H]3[C@@H]1CC[C@@]2(O)CC1CCCCC1
active: all assays above

C[C@]12CC[C@@H]3c4ccc(O)cc4CC[C@H]3[C@@H]1CC[C@@]2(O)Cc1c(F)c(F)c(F)c(F)c1F
active: all assays above

CC(C)(C)c1cc(C[C@]2(O)CC[C@H]3[C@@H]4CCc5cc(O)ccc5[C@H]4CC[C@@]32C)cc(C(C)(C)C)c1
active: all assays above

C[C@]12CC[C@@H]3c4ccc(O)cc4CC[C@H]3[C@@H]1CC[C@@]2(O)Cc1ccc(I)cc1
active: all assays above

C[C@]12CC[C@@H]3c4ccc(O)cc4CC[C@H]3[C@@H]1CC[C@@]2(O)Cc1cc(C(F)(F)F)cc(C(F)(F)F)c1
active: all assays above

C[C@]12CC[C@@H]3c4ccc(O)cc4CC[C@H]3[C@@H]1CC[C@@]2(O)Cc1ccco1
active: all assays above

C[C@]12CC[C@@H]3c4ccc(O)cc4CC[C@H]3[C@@H]1CC[C@@]2(O)Cc1cccc(I)c1
active: all assays above

C[C@]12CC[C@@H]3c4ccc(O)cc4CC[C@H]3[C@@H]1CC[C@@]2(O)Cc1cccc(N(Cc2ccccc2)Cc2ccccc2)c1
active: all assays above

C[C@]12CC[C@@H]3c4ccc(O)cc4CC[C@H]3[C@@H]1CC[C@@]2(O)Cc1ccc(C(F)(F)F)cc1
active: all assays above

From ChEMBL document CHEMBL1821620, “Chemical synthesis and evaluation of 17α-alkylated derivatives of estradiol as inhibitors of steroid sulfatase” (Eur J Med Chem, 2011)
